# From ChEMBL document CHEMBL2331229, “Extracellular signal-regulated kinases (ERK) inhibitors from Aristolochia yunnanensis” (J Nat Prod, 2013)
# Active and inactive are the calls of the source. No cut-off for these calls is given here.
# Assays:
# [1] = target: MAP kinase p38 (Homo sapiens) (UniProt O15264+Q15759+Q16539+P53778); assay: Inhibition of p38 phosphorylation in human HeLa cells at 20 uM after 3 hrs by Western blotting analysis; assay type: cell-based
# Method in brief: (§1)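 HeLa cells exposed to 20 μM compound for 3 h. Lysed in Tris pH 7.4/NaCl/NP-40/deoxycholate/SDS buffer with protease and phosphatase inhibitors, protein by BCA. Then 20 μg protein on 8–10% SDS-PAGE, transferred to nitrocellulose and blocked with 5% milk. Primary antibodies overnight at 4 °C, detection by chemiluminescence. Phospho-ERK1/2, -JNK and -p38 quantified by densitometry (n = 3, ANOVA).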
# [2] = target: T1, Mitogen-activated protein kinase; ERK1/ERK2 (Homo sapiens) (UniProt P27361+P28482); assay: Inhibition of ERK1/2 phosphorylation in human HeLa cells at 20 uM after 3 hrs by Western blotting analysis; assay type: cell-based; method in brief: as §1
# [3] = target: c-Jun N-terminal kinase, JNK (Homo sapiens) (UniProt P45983+P53779+P45984); assay: Inhibition of JNK phosphorylation in human HeLa cells at 20 uM after 3 hrs by Western blotting analysis; assay type: cell-based; method in brief: as §1
# [4] = target: T1, Mitogen-activated protein kinase; ERK1/ERK2 (Homo sapiens); assay: Inhibition of ERK1/2 phosphorylation in human HeLa cells after 3 hrs by Western blotting analysis; assay type: cell-based
# Method in brief: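 HeLa cells exposed to compound at indicated concentrations (2.5 to 40 μM range) for 3 h, with PD98059 as positive control. Lysate protein (20 μg) was run on SDS-PAGE and Western blotted for phospho-ERK1/2. Blots were quantified by densitometry (n = 3, ANOVA).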
# HeLa = assay: Cytotoxicity against human HeLa cells assessed as decrease in cell viability at 50 uM after 48 hrs by WST-8-based colorimetric assay; assay type: functional
# Method in brief: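 HeLa cells in 96-well plates given 50 μM compound for 48 h. Viability read with CCK-8: phenol red-free DMEM containing 10% WST-8 added, 1 h at 37 °C, then OD at 450 nm. Computed from the mean of three wells (n = 3, ANOVA).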
# T1 sequence (P27361 whole entry, looked up): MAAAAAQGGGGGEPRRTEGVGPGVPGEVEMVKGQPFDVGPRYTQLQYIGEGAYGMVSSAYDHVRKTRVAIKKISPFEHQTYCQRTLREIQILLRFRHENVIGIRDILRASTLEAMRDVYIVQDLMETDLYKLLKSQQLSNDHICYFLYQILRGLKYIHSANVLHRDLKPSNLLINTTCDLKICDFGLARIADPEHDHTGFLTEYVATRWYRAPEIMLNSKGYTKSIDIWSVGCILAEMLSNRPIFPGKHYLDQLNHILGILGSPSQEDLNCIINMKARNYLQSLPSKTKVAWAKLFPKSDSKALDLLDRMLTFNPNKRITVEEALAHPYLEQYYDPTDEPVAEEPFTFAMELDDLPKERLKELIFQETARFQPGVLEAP
# T1 sequence (P28482 whole entry, looked up): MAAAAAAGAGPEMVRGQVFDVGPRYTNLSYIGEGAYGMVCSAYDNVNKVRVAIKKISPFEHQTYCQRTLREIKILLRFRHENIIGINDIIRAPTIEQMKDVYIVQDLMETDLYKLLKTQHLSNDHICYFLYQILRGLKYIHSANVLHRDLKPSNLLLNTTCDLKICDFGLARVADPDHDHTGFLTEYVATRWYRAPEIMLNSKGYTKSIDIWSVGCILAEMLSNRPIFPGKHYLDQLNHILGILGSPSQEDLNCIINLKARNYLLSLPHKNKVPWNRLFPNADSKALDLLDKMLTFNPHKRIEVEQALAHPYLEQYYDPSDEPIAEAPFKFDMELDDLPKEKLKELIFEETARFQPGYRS
Compound,inhibition [1],inhibition [2],inhibition [3],inhibition [4],Activity (HeLa)
C/C1=C\CCC2=C[C@H](C/C(C)=C/CC1)OC2=O,inactive,,inactive,Dose-dependent effect,
C/C1=C\CCC2=CC(O)(C/C(C)=C/CC1)OC2=O (racemic),inactive,Active,inactive,,inactive
CC(=O)O[C@H]1/C=C(\C=O)CC/C=C(\C)CC/C=C(\C)C1,,,,,Active
COc1cccc(-c2cc(=O)c3ccccc3o2)c1N,,Active,,,
C=C(C)[C@H]1C/C=C(\C)[C@@H](O)CCC2=C[C@H]1OC2=O,,,,,Active
C/C1=C\CC/C(C=O)=C\[C@@H]2[C@@H](CC1)[C@]2(C)CO,,,,,Active
C=C(C)[C@H]1CCC(=C)[C@@H](O)CCC2=C[C@H]1OC2=O,inactive,Active,inactive,,
COC(=O)[C@]1(C)[C@@H]2/C=C(/C=O)CC/C=C(\C)CC[C@H]21,,,,,Active

# Continued, in another order:
inhibition [1],inhibition [2],inhibition [3],inhibition [4],Compound,Activity (HeLa)
inactive,Active,inactive,,C/C1=C\CC/C(C=O)=C\[C@H]2[C@@H](C[C@H]1O)C2(C)C,
inactive,Active,inactive,,CC1(C)[C@@H]2CC[C@@]3(C)O[C@@H]3CC/C(C=O)=C\[C@@H]21,
inactive,Active,inactive,,C=C(C)[C@H]1CC[C@]2(C)[C@@H]([N+](=O)[O-])CC[C@@]23C(=O)O[C@@H]1[C@@H]3O,
inactive,,inactive,Dose-dependent effect,C[C@@H]1CC(=O)C=C2CC[C@@H]3[C@@H](C3(C)C)[C@]21C,
inactive,Active,inactive,,C/C1=C\CC/C(C=O)=C\[C@@H]2[C@@H](CC1)C2(C)C,
inactive,Active,inactive,,C=C(C)[C@H]1CC/C(C)=C/CCC2=C[C@H]1OC2=O,
inactive,Active,inactive,,CC(=O)OC[C@]1(C)[C@@H]2/C=C(/C=O)CC/C=C(\C)CC[C@H]21,
